Data set [1] relates to Mus musculus. As to the kind of experiment: Anticonvulsant activity in ip dosed CF1 albino mouse assessed as inhibition of maximal electroshock-induced electrical stimulus at 300 mg/kg after 4 hrs. The format is functional, organism-based. The arrangement: dose 300 mg/kg. An outline of the steps:
(§1)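 Male CF-1 mice injected intraperitoneally at 30, 100 and 300 mg/kg, suspended in 0.5% methylcellulose/water. MES or subcutaneous pentylenetetrazole challenge at 0.5 and 4 h; selected compounds also at 1 or 2 h.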
(In general: In the maximal electroshock model the usual endpoint is tonic extension of the hind limbs.)

Data set [2] relates to Mus musculus. The experiment in a line: Neurotoxicity in ip dosed CF1 albino mouse at 300 mg/kg after 4 hrs by rotarod test. The class given is toxicity, organism-based. The arrangement: dose 300 mg/kg, route intraperitoneal. The note with it: in vivo. Summed up:
(§2)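 CF-1 mice given 30, 100 or 300 mg/kg ip in 0.5% methylcellulose/water, examined at 0.5 and 4 h. Rotorod test: neurotoxicity is the inability to keep equilibrium on the rod for a given time. Value is the minimum dose giving motor impairment; a dash means none at 300 mg/kg.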

Data set [3] in a line: Lipophilicity, log kw of compound by RP-HPLC. The format is physicochemical. An outline of the steps: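 RP-HPLC on a C18 end-capped column at room temperature, with UV detection at 214 nm and uracil as the unretained marker. Capacity factor k = (tr − t0)/t0, from the mean of three measurement sets. log k extrapolated to 100% water (log k = log kw − Sφ) to give log kw.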

The subject of data set [4] is Mus musculus. As to the kind of experiment: Anticonvulsant activity in ip dosed CF1 albino mouse assessed as inhibition of subcutaneous pentylenetetrazole-induced electrical stimulus after 0.5 hr. The class given is functional. Summed up:
as §1

Data set [5] has as its system Mus musculus. As to the kind of experiment: Neurotoxicity in ip dosed CF1 albino mouse after 0.5 hr by rotarod test. The class given is toxicity, organism-based. To be noted: in vivo. An outline of the steps:
as §2

Data set [6] deals with Mus musculus. As to the kind of experiment: Anticonvulsant activity in ip dosed CF1 albino mouse assessed as inhibition of subcutaneous pentylenetetrazole-induced electrical stimulus at 300 mg/kg after 4 hrs. The arrangement: dose 300 mg/kg. The format is functional, organism-based. An outline of the steps:
as §1

The subject of data set [7] is Mus musculus. As to the kind of experiment: Anticonvulsant activity in ip dosed CF1 albino mouse assessed as inhibition of maximal electroshock-induced electrical stimulus at 300 mg/kg after 0.5 hr. Details: dose 300 mg/kg. The format is functional, organism-based. An outline of the steps:
as §1

For data set [8], the system named is Mus musculus. The experiment in a line: Neurotoxicity in ip dosed CF1 albino mouse after 4 hrs by rotarod test. The class given is toxicity, organism-based. To be noted: in vivo. Summed up: as §2
For orientation: The rotarod test checks motor coordination on a turning rod.

Data set [9] has as its system Mus musculus. The experiment in a line: Anticonvulsant activity in ip dosed CF1 albino mouse assessed as inhibition of maximal electroshock-induced electrical stimulus after 0.5 hr. The format is functional. Summed up: as §1
Data set [10] concerns Rattus norvegicus. As to the kind of experiment: Anticonvulsant activity in Sprague-Dawley rat assessed as protection against seizure at 30 mg/kg, po after 4 hrs by maximal electroshock test. The format is functional. Summed up: (§3)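 Male Sprague–Dawley rats; compound suspended in 0.5% methylcellulose/water and given orally at a fixed 30 mg/kg, four rats per time point. MES test run at 0.25, 0.5, 1, 2 and 4 h after dosing, with motor impairment checked in parallel. Read-out: number of rats of four protected.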

Data set [11] has as its system Mus musculus. As to the kind of experiment: Anticonvulsant activity in ip dosed CF1 albino mouse assessed as inhibition of maximal electroshock-induced electrical stimulus after 4 hrs. The format is functional. Summed up: as §1
Data set [12] concerns Mus musculus. The experiment in a line: Neurotoxicity in ip dosed CF1 albino mouse at 300 mg/kg after 0.5 hr by rotarod test. The format is toxicity, organism-based. The arrangement: dose 300 mg/kg, route intraperitoneal. The note with it: in vivo. An outline of the steps:
as §2

The subject of data set [13] is Mus musculus. As to the kind of experiment: Anticonvulsant activity in ip dosed CF1 albino mouse assessed as inhibition of subcutaneous pentylenetetrazole-induced electrical stimulus at 300 mg/kg after 0.5 hr. The class given is functional, organism-based. Details: dose 300 mg/kg. An outline of the steps:
as §1

The subject of data set [14] is Rattus norvegicus. The experiment in a line: Anticonvulsant activity in Sprague-Dawley rat assessed as protection against seizure at 30 mg/kg, po after 2 hrs by maximal electroshock test. The class given is functional. An outline of the steps: as §3
Data set [15] concerns Rattus norvegicus. The experiment in a line: Anticonvulsant activity in Sprague-Dawley rat assessed as protection against seizure at 50 mg/kg, po after 0.5 hr by subcutaneous pentylenetetrazole test. The format is functional. Summed up: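 Male Sprague–Dawley rats dosed orally at 50 mg/kg as a 0.5% methylcellulose/water suspension, four animals per time point. Convulsant given subcutaneously at 0.25, 0.5, 1, 2 and 4 h after dosing; rotorod motor impairment assessed in parallel. Read-out: number of rats of four protected.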

Active and inactive are the calls of the source. The rule behind the calls is not given here.

Take `O=C1C2CCCCC2C(=O)N1Nc1cccc(Cl)c1` (configuration not stated): the outcome in [1], in [6] and in data set [7] was inactive. Further, the Activity result was “Not Active” in data set [2], 300 mg/kg in data set [4] and 300 mg/kg in data set [5]. For the same molecule, in data set [3], the “log K” value stood at 2.173.

For `CCCC1(C)CC(=O)N(Nc2ccc(Br)cc2)C1=O` (configuration not stated), the Activity is 300 mg/kg in data set [8]; 100 mg/kg in data set [9]; 300 mg/kg in data set [4]; 300 mg/kg in data set [5]; 300 mg/kg in [11]. Also, in data set [3], the “log K” value worked out at 2.403. Also, in data set [10], the result was inactive.

In the case of `CCCC1(C)CC(=O)N(Nc2cccc(Cl)c2)C1=O` (configuration not stated), the Activity in [9] is 300 mg/kg; in data set [2], “Not Active”; in data set [4] it was 300 mg/kg; in data set [5], 100 mg/kg. The result in [1] and in data set [6] was inactive. In addition, in data set [3], the “log K” value is reported as 2.401.

On to `CCC1(CC)CC(=O)N(Nc2ccccc2Cl)C1=O`, for which the result in [1], in [6] and in [7] was inactive. Further, the Activity result was “Not Active” in data set [2], 300 mg/kg in data set [4] and 100 mg/kg in [5]. Also, the “log K” value in data set [3] is reported as 2.244.

Take `CNN1C(=O)CC(C)(C)C1=O`: the Activity result in data set [12] and in [2] was “Not Active” in each case. Besides, the outcome in data set [1], in data set [6], in data set [13] and in [7] was inactive.

For the molecule `CCC1(C)CC(=O)N(Nc2ccccc2Cl)C1=O` (configuration not stated), the Activity in [9] is 300 mg/kg; in data set [2], “Not Active”; in data set [5], 300 mg/kg. Moreover, the result in [1], in [6] and in [13] was inactive. Also, the “log K” value in data set [3] is recorded as 2.029.

With `CCCCC1(C)CC(=O)N(Nc2ccc(Cl)cc2)C1=O` (configuration not stated), the result in [1], in [6], in data set [13] and in data set [7] was inactive. For the same molecule, the figures for the Activity entry in data set [2] and in [5] were “Not Active” and 300 mg/kg, respectively. For the same molecule, the “log K” value in data set [3] was found to be 2.638.

On to `CCCC1(C)CC(=O)N(Nc2ccc(Cl)cc2)C1=O` (configuration not stated), for which the Activity in data set [8] turned out to be 300 mg/kg; in data set [9], 100 mg/kg; in data set [4] it was 100 mg/kg; in data set [5], 100 mg/kg; in data set [11] it was 300 mg/kg. Also, in data set [3], the “log K” value was 2.445. For the same molecule, the result in data set [10] was inactive.

As for `O=C1C2CCCCC2C(=O)N1Nc1ccc(Cl)cc1Cl` (configuration not stated), the figures for the Activity in data set [8], in data set [5] and in [11] were 300 mg/kg, 300 mg/kg and 100 mg/kg, respectively. Also, the “log K” value in data set [3] stood at 2.425. The result in data set [6] and in data set [13] was inactive.

Regarding `CCCCC1(C)CC(=O)N(Nc2ccc(Cl)cc2Cl)C1=O` (configuration not stated), the Activity in data set [9] is 100 mg/kg; in data set [2], “Not Active”; in [4] it was 100 mg/kg; in [5] it was 100 mg/kg. Also, the outcome in data set [1] and in data set [6] was inactive. Besides, the “log K” value in data set [3] worked out at 2.896.

Turning to `CC1(C)CC(=O)N(Nc2ccccc2Cl)C1=O`, the Activity in data set [9] was 100 mg/kg; in [2] it was “Not Active”; in data set [4], 300 mg/kg; in data set [5], 30 mg/kg. Further, the outcome in data set [1] and in data set [6] was inactive. Also, the “log K” value in data set [3] is 1.876.

For `CCCC1(C)CC(=O)N(Nc2ccccc2Cl)C1=O` (configuration not stated), the Activity in data set [9] was 300 mg/kg; in [2], “Not Active”; in [4], 300 mg/kg; in data set [5] it was 300 mg/kg. For the same molecule, the outcome in data set [1] and in data set [6] was inactive. Besides, the “log K” value in data set [3] is given as 2.364.

Consider `O=C1C2CCCCC2C(=O)N1Nc1ccc(Cl)cc1` (configuration not stated), for which the Activity entry was “Not Active” in data set [12], “Not Active” in data set [2] and 100 mg/kg in data set [4]. In addition, the result in data set [1], in data set [6] and in data set [7] was inactive. The “log K” value in [3] is listed as 2.224.

With `CCC1(CC)CC(=O)N(Nc2ccccc2)C1=O`, the result in [1], in data set [6], in data set [13] and in data set [7] was inactive. Also, the Activity entry in [2] was “Not Active”; in [5], 300 mg/kg. Further, the “log K” value in data set [3] stood at 1.826.

Consider `CCC1(C)CC(=O)N(Nc2ccccc2C)C1=O` (configuration not stated), for which the Activity in data set [8] came to 100 mg/kg; in data set [9], 300 mg/kg; in data set [5] it was 100 mg/kg. Besides, the outcome in data set [1], in [6] and in [13] was inactive. The “log K” value in [3] was determined as 1.864.

On to `CCC1(CC)CC(=O)N(Nc2ccc(Br)cc2)C1=O`, for which the Activity result in data set [12] and in [2] was “Not Active” in each case. The result in [1], in data set [6], in data set [13] and in data set [7] was inactive. Also, the “log K” value in [3] was 2.221.

For `CCC1(CC)CC(=O)N(Nc2ccc(C)cc2)C1=O`, the Activity in [9] was 300 mg/kg; in data set [2] it was “Not Active”; in data set [5], 100 mg/kg. The outcome in data set [1], in [6] and in data set [13] was inactive. For the same molecule, the “log K” value in data set [3] worked out at 1.999.

For the molecule `CCC1(C)CC(=O)N(Nc2ccccc2)C1=O` (configuration not stated), the Activity in [9] amounted to 300 mg/kg; in [4], 300 mg/kg; in data set [5] it was 100 mg/kg. Further, the result in [14], in data set [15] and in data set [10] was inactive. In [3], the “log K” value came to 1.695.

Take `CCC1(C)CC(=O)N(Nc2ccc(C)cc2)C1=O` (configuration not stated): the Activity is 300 mg/kg in data set [9], “Not Active” in [2], 300 mg/kg in data set [4] and 300 mg/kg in data set [5]. The outcome in data set [1] and in data set [6] was inactive. Besides, the “log K” value in data set [3] came to 1.928.

In the case of `CCCCC1(C)CC(=O)N(Nc2ccccc2Cl)C1=O` (configuration not stated), the Activity in data set [9] was 300 mg/kg; in [2] it was “Not Active”; in [4], 300 mg/kg; in [5], 300 mg/kg. The result in data set [1] and in data set [6] was inactive. Further, the “log K” value in data set [3] turned out to be 2.566.

On to `O=C1C2CCCCC2C(=O)N1Nc1ccccc1Cl` (configuration not stated), for which the Activity result in data set [12] and in data set [2] was “Not Active” each time. The result in data set [1], in data set [6], in [13] and in data set [7] was inactive. For the same molecule, the “log K” value in data set [3] came to 2.162.

As for `Cc1ccc(NN2C(=O)CC(C)(C)C2=O)cc1`, the Activity was 300 mg/kg in data set [9], “Not Active” in data set [2], 300 mg/kg in data set [4] and 100 mg/kg in [5]. Also, the outcome in [1] and in data set [6] was inactive. In addition, in data set [3], the “log K” value was 1.642.

The values above are taken from ChEMBL document CHEMBL1157190, “Design, synthesis, and anticonvulsant activity of N-phenylamino derivatives of 3,3-dialkyl-pyrrolidine-2,5-diones and hexahydro-isoindole-1,3-diones” (Bioorg Med Chem, 2008).
